The values below come from ChEMBL document CHEMBL4304789, “Design, Synthesis, and Biological Evaluation of 2,4-Imidazolinedione Derivatives as HDAC6 Isoform-Selective Inhibitors” (ACS Med Chem Lett, 2019).

One assay addresses Histone deacetylase 3 (Homo sapiens, UniProt O15379). In words: Inhibition of HDAC3 (unknown origin) using Ac-LeuGlyLys(Ac)-AMC as substrate preincubated for 5 mins followed by substrate addition and measured after 60 mins by fluorescence based assay.
In a further assay the target is Histone deacetylase 2 (Homo sapiens, UniProt Q92769). As to the kind of experiment: Inhibition of HDAC2 (unknown origin) using Ac-LeuGlyLys(Ac)-AMC as substrate preincubated for 5 mins followed by substrate addition and measured after 60 mins by fluorescence based assay.
Histone deacetylase 2, sequence (Q92769 whole entry): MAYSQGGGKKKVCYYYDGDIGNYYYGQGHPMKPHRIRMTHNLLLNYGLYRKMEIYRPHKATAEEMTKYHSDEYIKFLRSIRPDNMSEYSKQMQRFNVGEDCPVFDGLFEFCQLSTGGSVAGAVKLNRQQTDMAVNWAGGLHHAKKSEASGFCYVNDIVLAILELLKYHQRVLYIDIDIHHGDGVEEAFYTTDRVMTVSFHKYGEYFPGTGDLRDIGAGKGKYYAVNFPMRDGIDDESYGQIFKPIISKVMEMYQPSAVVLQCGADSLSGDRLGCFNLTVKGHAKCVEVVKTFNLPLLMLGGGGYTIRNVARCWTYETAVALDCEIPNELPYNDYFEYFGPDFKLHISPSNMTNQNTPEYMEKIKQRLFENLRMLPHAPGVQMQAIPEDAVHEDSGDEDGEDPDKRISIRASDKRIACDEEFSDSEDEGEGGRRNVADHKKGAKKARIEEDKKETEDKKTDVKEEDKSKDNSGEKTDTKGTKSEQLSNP
The next assay deals with Histone deacetylase 5 (Homo sapiens, UniProt Q9UQL6). As to the kind of experiment: Inhibition of HDAC5 (unknown origin) using Ac-LeuGlyLys(tfa)-AMC as substrate preincubated for 5 mins followed by substrate addition and measured after 60 mins by fluorescence based assay.
Histone deacetylase 5, sequence (Q9UQL6 whole entry): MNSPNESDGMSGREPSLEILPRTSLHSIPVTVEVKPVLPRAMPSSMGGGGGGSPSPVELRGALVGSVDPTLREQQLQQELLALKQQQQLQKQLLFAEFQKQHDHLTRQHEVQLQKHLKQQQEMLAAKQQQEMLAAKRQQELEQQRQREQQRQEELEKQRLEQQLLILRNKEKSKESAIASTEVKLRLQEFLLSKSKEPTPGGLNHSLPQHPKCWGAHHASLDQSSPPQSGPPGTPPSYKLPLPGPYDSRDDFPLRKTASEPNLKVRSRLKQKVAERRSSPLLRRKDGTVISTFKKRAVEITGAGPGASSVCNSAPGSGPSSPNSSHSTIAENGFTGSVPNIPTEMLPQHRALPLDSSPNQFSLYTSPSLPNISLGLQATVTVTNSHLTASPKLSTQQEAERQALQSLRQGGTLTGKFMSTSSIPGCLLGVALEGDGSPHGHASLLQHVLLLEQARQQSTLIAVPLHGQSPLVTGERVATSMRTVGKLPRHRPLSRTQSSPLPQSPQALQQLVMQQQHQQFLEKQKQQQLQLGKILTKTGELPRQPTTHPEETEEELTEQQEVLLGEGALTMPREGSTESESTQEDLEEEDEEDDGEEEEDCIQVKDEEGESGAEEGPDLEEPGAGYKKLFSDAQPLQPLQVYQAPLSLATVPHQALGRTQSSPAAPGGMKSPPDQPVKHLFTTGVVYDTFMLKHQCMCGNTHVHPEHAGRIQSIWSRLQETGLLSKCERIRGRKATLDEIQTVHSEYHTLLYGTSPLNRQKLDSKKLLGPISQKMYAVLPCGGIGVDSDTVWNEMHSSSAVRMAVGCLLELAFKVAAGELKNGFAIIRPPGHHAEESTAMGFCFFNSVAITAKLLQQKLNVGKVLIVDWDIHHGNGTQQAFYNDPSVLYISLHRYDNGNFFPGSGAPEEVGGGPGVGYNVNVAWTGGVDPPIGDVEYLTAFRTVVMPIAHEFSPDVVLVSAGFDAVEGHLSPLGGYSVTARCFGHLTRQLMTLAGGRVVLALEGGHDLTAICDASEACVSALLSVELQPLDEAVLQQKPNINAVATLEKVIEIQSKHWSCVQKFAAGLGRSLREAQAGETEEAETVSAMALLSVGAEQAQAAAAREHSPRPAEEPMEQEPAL
A further assay addresses Histone deacetylase 9 (Homo sapiens, UniProt Q9UKV0). In words: Inhibition of HDAC9 (unknown origin) using Ac-LeuGlyLys(tfa)-AMC as substrate preincubated for 5 mins followed by substrate addition and measured after 60 mins by fluorescence based assay.
Assay [1] addresses T1, Polyamine deacetylase HDAC10 (Homo sapiens, UniProt Q969S8).
T1 sequence (Q969S8 whole entry): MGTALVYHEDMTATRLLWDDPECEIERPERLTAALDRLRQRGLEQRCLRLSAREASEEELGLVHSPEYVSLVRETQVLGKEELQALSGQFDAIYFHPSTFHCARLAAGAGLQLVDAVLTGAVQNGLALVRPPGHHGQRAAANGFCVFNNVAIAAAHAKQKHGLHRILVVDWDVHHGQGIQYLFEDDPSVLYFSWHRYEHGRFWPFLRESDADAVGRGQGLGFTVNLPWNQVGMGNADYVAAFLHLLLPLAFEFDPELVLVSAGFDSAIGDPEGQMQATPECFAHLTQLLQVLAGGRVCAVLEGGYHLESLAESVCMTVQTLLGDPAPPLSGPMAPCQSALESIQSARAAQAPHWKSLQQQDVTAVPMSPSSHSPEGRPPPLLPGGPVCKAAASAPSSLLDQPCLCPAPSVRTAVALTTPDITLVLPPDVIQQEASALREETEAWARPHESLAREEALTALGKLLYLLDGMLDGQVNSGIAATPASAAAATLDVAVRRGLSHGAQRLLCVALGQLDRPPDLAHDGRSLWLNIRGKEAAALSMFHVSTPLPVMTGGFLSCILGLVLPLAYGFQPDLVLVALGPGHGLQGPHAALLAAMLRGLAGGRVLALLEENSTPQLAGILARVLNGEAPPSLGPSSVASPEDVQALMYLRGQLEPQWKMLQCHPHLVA
In words: Inhibition of HDAC10 (unknown origin) using Ac-ArgThr- Lys(Ac)Lys(Ac)-AMC as substrate preincubated for 5 mins followed by substrate addition and measured after 60 mins by fluorescence based assay.

The target of the next assay is T2, Histone deacetylase 11 (Homo sapiens, UniProt Q96DB2).
T2 sequence (Q96DB2 whole entry): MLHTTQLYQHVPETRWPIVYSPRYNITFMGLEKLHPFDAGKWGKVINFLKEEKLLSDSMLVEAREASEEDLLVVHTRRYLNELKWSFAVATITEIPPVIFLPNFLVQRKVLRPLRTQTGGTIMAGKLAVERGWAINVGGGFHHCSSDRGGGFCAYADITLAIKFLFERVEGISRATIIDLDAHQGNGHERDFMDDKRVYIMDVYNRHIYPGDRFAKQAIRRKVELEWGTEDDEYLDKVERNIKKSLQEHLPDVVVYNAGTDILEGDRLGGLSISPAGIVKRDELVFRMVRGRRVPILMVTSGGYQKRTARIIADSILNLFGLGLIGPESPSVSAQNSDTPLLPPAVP
In words: Inhibition of HDAC11 (unknown origin) using Ac-LeuGlyLys(Ac)-AMC as substrate preincubated for 5 mins followed by substrate addition and measured after 60 mins by fluorescence based assay.

The test system of a further assay is K562. As to the kind of experiment: Antiproliferative activity against human K562 cells incubated for 48 hrs by MTT assay. Conditions: K562, 48 h. The class given is functional, cell-based. Background: Formazan colour is commonly taken as a measure of viable cells.
Assay [2] concerns HL-60. As to the kind of experiment: Antiproliferative activity against human HL60 cells incubated for 48 hrs by MTT assay. The class given is functional, cell-based. Conditions: HL-60, 48 h.
The next assay deals with A549. As to the kind of experiment: Antiproliferative activity against human A549 cells incubated for 48 hrs by MTT assay. The class given is functional, cell-based. Conditions: A549, 48 h.
The subject of assay [3] is HL-60. In words: Induction of cell cycle arrest in human HL60 cells assessed as accumulation of cells at subG1 phase at 0.25 to 0.45 uM incubated for 48 hrs by PI staining based flow cytometric analysis. The class given is functional. The method, boiled down:
(§1)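 PI staining of HL-60 cells, with DMSO-treated cells as control, used to read cell-cycle phase distribution including G1 and subG1 fractions. Mean ± SD of at least three independent experiments.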
On the technique in general: Flow cytometry measures light scatter and fluorescence of single cells or particles in a stream.

For assay [4], the system named is HL-60. In words: Induction of cell cycle arrest in human HL60 cells assessed as accumulation of cells at G1 phase at 0.25 to 0.45 uM incubated for 48 hrs by PI staining based flow cytometric analysis. The class given is functional. An outline of the steps: as §1
Assay [5] has as its system HL-60. In words: Induction of apoptosis in human in human HL60 cells assessed as increase in caspase 3 activation at 0.25 to 0.75 uM using […] as substrate preincubated for 24 to 48 hrs followed by substrate addition and measured after 1.5 hrs by fluorescence based assay. The class given is functional, cell-based. An outline of the steps: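 HL-60 cells exposed to 0.25, 0.45 and 0.75 μM for 24 and 48 h, with untreated cells as control; activated caspase 3 measured. Mean ± SD of at least three independent experiments; significance versus untreated control set at p < 0.05.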

Assay [6] is filed under the species Homo sapiens. In words: Selectivity ratio of IC50 for HDAC1 (unknown origin) to IC50 for HDAC6 (unknown origin). The method, boiled down:
(§2)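 Each isoform's IC50 comes from a dose–effect curve in an HDAC isoform inhibition panel, with replicates n ≥ 2. The ratio is that isoform's IC50 divided by the HDAC6 IC50.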

Assay [7] is filed under the species Homo sapiens. As to the kind of experiment: Selectivity ratio of IC50 for HDAC2 (unknown origin) to IC50 for HDAC6 (unknown origin). The method, boiled down: as §2
The species entered for assay [8] is Homo sapiens. As to the kind of experiment: Selectivity ratio of IC50 for HDAC3 (unknown origin) to IC50 for HDAC6 (unknown origin). An outline of the steps:
as §2

For assay [9], the species on record is Homo sapiens. In words: Selectivity ratio of IC50 for HDAC4 (unknown origin) to IC50 for HDAC6 (unknown origin). The method, boiled down: as §2
The species entered for assay [10] is Homo sapiens. In words: Selectivity ratio of IC50 for HDAC7 (unknown origin) to IC50 for HDAC6 (unknown origin). An outline of the steps: as §2
The species entered for assay [11] is Homo sapiens. In words: Selectivity ratio of IC50 for HDAC8 (unknown origin) to IC50 for HDAC6 (unknown origin). An outline of the steps:
as §2

The species named for assay [12] is Homo sapiens. In words: Selectivity ratio of IC50 for HDAC9 (unknown origin) to IC50 for HDAC6 (unknown origin). The method, boiled down:
as §2

For assay [13], the species on record is Homo sapiens. In words: Selectivity ratio of IC50 for HDAC11 (unknown origin) to IC50 for HDAC6 (unknown origin). The method, boiled down: as §2
For assay [14], the target named is Histone deacetylase (Homo sapiens) (UniProt Q13547+O15379+Q9UBN7+Q92769+Q9UQL6+Q8WUI4+Q9BY41+Q96DB2+P56524+Q9UKV0+Q969S8). Conditions: at 0.08 to 1.6 µM.

Activity calls are given as the source filed them. The calls are words filed in the database; no cut-off is given here.

Histone deacetylase 9, sequence (Q9UKV0 whole entry): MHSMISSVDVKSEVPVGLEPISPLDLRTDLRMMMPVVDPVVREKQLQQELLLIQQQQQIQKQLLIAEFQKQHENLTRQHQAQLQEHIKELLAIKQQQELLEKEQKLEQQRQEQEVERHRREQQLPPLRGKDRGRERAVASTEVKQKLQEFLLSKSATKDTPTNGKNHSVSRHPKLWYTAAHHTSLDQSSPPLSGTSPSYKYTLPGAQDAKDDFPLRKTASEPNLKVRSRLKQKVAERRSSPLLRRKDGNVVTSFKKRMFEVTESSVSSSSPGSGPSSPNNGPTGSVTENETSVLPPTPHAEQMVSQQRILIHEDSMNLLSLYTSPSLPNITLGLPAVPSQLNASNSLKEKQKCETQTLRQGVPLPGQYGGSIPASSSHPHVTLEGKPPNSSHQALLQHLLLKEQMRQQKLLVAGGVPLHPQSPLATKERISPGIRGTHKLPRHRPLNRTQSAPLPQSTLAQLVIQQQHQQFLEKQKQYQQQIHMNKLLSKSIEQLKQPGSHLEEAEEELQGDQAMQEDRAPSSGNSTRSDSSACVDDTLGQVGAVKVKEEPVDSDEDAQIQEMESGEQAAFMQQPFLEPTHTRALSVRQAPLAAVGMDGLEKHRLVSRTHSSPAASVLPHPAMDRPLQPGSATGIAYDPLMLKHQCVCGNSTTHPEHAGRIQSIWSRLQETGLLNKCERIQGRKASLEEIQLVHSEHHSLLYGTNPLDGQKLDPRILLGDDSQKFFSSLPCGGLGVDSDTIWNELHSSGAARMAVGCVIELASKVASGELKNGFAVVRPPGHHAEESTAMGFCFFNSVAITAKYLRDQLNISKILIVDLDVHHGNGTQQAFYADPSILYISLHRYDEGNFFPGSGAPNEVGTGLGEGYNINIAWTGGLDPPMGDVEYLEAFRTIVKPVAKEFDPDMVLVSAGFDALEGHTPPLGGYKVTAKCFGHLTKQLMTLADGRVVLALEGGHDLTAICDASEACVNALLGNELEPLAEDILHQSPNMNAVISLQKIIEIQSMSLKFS
Histone deacetylase 3, sequence (O15379 whole entry): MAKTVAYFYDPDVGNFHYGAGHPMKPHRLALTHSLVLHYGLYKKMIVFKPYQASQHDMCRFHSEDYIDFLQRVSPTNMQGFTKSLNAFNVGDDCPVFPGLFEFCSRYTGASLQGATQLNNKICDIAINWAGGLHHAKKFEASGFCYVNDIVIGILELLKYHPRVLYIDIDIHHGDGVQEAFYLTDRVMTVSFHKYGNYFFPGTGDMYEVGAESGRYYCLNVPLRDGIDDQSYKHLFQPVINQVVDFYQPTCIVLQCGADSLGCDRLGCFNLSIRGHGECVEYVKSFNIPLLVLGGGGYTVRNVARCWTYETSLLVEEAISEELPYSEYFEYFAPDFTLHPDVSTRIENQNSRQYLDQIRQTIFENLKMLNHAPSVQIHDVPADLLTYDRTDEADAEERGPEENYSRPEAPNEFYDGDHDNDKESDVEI

Usually IC50 stands for the concentration that inhibits the measured activity by half. Low values mean inhibition by little substance, high ones a need for much substance. For the compound `O=C(CCC1C(=O)N(c2ccc(Cl)cc2)C(=O)N1Cc1ccc(Br)cc1)Nc1ccc(C(=O)NO)cc1` (stereo unspecified), the half-inhibitory concentration (IC50) against Histone deacetylase 3 is 126 nM; against Histone deacetylase 2, 249 nM; against Histone deacetylase 5, 4600 nM; on Histone deacetylase 9, 9100 nM; in assay [1], 268 nM; on Histone deacetylase 11 it was greater than 100000 nM. The half-inhibitory concentration (IC50) in the assay on K562 is 690 nM; in the assay on HL-60 [2], 340 nM; in the assay with A549, 5860 nM. Also, the outcome with HL-60 [3] and in the assay on HL-60 [4] was Active.
On to `O=C(CCC1C(=O)N(c2ccc(Cl)cc2)C(=O)N1Cc1ccccc1)Nc1ccc(C(=O)NO)cc1` (stereo unspecified), for which the IC50 on Histone deacetylase 3 was 96 nM; against Histone deacetylase 2, 203 nM; against Histone deacetylase 5, 4600 nM; at Histone deacetylase 9 it was 15200 nM; in assay [1] it was 114 nM; against Histone deacetylase 11, greater than 100000 nM. For the same compound, the IC50 in the assay with K562 is 830 nM; in the assay on HL-60 [2] it was 610 nM; with A549, 9450 nM.
Turning to `Cc1ccc(CN2C(=O)N(c3ccc(Cl)cc3)C(=O)C2CCC(=O)Nc2ccc(C(=O)NO)cc2)cc1` (stereo unspecified), the outcome with HL-60 [5], with HL-60 [3] and with HL-60 [4] was Active. The IC50 against Histone deacetylase 3 was 235 nM; against Histone deacetylase 2, 277 nM; at Histone deacetylase 5, 14900 nM; against Histone deacetylase 9 it was greater than 100000 nM; in assay [1], 164 nM; on Histone deacetylase 11, greater than 100000 nM. In addition, the results for the IC50 with K562, with HL-60 [2] and in the assay with A549 were 490 nM, 250 nM and 790 nM, respectively. Further, the Ratio IC50 in the assay listed under Homo sapiens [6] is 218; in the assay filed under Homo sapiens [7] it was 63; in the assay filed under Homo sapiens [8], 53; in the assay filed under Homo sapiens [9], greater than 20000; in the assay filed under Homo sapiens [10], greater than 20000; in the assay listed under Homo sapiens [11] it was greater than 20000. Besides, the Ratio IC50 in the assay listed under Homo sapiens [12] and in the assay filed under Homo sapiens [13] was greater than 20000 each time. Also, the inhibition result in assay [14] is “Active”.
